TCR-CD3 inh: human TCR-CD3 binding inhibition; AID 651800; inhibition, % at 9.4 µM; 0.37% of 360,000 active; TAMRA-labeled TCR probe fluorescence, biochemical;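 note: recombinant mutant TCR 2C K166C tagged with TAMRA read by polarization; 0% = receptor in buffer alone and 100% = receptor with positive control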
SIAE inh: inhibitors of human sialic acid acetylesterase SIAE; SIAE FP-Rh probe binding, fluorescence polarization; inhibition, % at 9.66 µM; 0.69% of 370,000 active; AID 1053197;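 active = inhibition above a cutoff: mean of compounds within the control limits plus 3 SD of those, cut at about 17% in these data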;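 note: 0% = plate median of compound wells and 100% = probe without SIAE protein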
HTRA1 inhibitor: blocks human HTRA1 serine peptidase; inhibition, % at 5.96 µM; 0.5% of 340,000 active; Q92743; recombinant HTRA1, FP-rhodamine activity-based probe, fluorescence polarization; AID 504803; in the data active = inhibition above about 36%;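 note: 0% = enzyme with DMSO and 100% = wells lacking enzyme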
mABHD4 FP: inhibitors of mouse ABHD4. 0.54% of 370,000 active. purified mABHD4, FP-Rh probe fluorescence polarization. inhibition, % at 8.92 µM. Q8VD66;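 active = inhibition exceeding the mean over every tested compound plus 3 SD, cut at about 30% in these data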;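 note: 0% = plate median of compound wells and 100% = S159A mutant with DMSO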
Target sequence (Q8VD66 whole entry, looked up): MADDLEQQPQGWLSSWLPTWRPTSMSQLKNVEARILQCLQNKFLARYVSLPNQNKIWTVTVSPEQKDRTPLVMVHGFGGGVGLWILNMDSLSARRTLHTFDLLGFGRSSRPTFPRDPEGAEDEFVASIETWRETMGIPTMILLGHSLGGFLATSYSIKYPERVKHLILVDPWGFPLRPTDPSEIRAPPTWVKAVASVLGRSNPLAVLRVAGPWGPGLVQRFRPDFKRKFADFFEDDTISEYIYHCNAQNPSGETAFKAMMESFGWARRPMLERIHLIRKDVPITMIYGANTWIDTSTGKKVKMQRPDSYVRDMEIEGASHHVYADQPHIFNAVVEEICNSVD
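system = mouse ABHD4 enzyme, wild type | medium = HEPES pH 7.0, NaCl, Pluronic buffer | also added = FP-Rh probe | incubation = Enzyme–compound pre-incubation 45 min, then probe 60 min, both 25 °C | technique = fluorescence polarization, excitation 525 nm, emission 598 nm, BODIPY TMR filters | controls = S159A mutant high control, sample median low control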
DDE Tn6 FP inh: inhibitors of Tn6 peptide binding to human fibrin DD(E); P02675; Fibrin DD(E) TRITC-Tn6 fluorescence polarization displacement; inhibition, % at 8.3 µM; 0.21% of 370,000 active; AID 720509;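 active = inhibition above a per-campaign cutoff: mean of compounds within control limits plus 3 SD, cut at about 15% in these data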;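 note: 0% = median of all compound wells on the plate and 100% = blocking peptide control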
Tn7 DDE FP: inhibitors of Tn7 peptide binding to human fibrin DD(E) | P02675 | FP displacement of FITC-Tn7 peptide from fibrin DD(E); 0% = median of compound wells per plate | inhibition, % at 8.3 µM | 0.13% of 370,000 active;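 active = inhibition above the mean of compounds falling within the control limits plus 3 SD of them, cut at about 14% in these data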;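 note: 0% = plate median of compound wells and 100% = 10 µM Aha-Tn7 peptide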
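Assay system: human fibrin DD(E) protein / Input: 2 µM fibrin DD(E) / Benchmarks: high control of 10 µM Aha-Tn7 peptide / Measured by: fluorescence polarization of the labelled Tn7 tracer / Medium: Tris buffer with calcium and detergent, pH 7.8 / Timing: 10 min compound pre-incubation, 3 h probe incubation at room temperature / Repeats: one replicate per compound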
BSA TAMRA ctr: BSA probe counter-screen for TCR-CD3 inhibitors. inhibition, % at 9.4 µM. shares compounds with TCR-CD3 inh. TAMRA-labeled BSA probe fluorescence counterscreen. 10% of 1,200 active; in the data active = inhibition above about 23%;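 note: 0% = buffer low control and 100% = reference high control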
TCR-CD3 conf: TCR-CD3 interaction inhibition, confirmation | shares compounds with TCR-CD3 inh | TAMRA-labeled TCR probe fluorescence binding assay | inhibition, % at 9.4 µM | 48% of 1,200 active
Tn7 DDE conf: confirmation of inhibitors of Tn7 binding to human fibrin DD(E). 5% of 460 active. FP displacement of TRITC-Tn7 peptide from DD(E); 0% set at plate's compound-well median. AID 720628. shares compounds with Tn7 DDE FP. inhibition, % at 8.3 µM;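 active = inhibition above the campaign cutoff, the mean of compounds within control limits plus 3 SD, cut at about 14% in these data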;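 note: 100% = median FP of high control wells holding Aha-Tn7 inhibitor peptide; displacers lower polarization since freed probe rises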
Tn7 DDE ctr: counter-screen hit for Tn7 peptide-fibrin DD(E) binding disruption. TRITC-Tn7 probe displacement, fluorescence polarization. AID 720633. 3% of 460 active. shares compounds with Tn7 DDE FP. inhibition, % at 8.3 µM;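 active = inhibition above the cutoff, the mean of compounds lying between the control bounds plus 3 SD of those compounds, cut at about 17% in these data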;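 note: 0% = median of compound sample wells and 100% = excess unlabeled Aha-Tn7 peptide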
Tn6 DDE ctr: counter-screen hit for Tn6 peptide-fibrin DD(E) binding disruption. shares compounds with DDE Tn6 FP inh. TRITC-Tn6 fluorescence polarization displacement; 0% = median of compound wells, not DMSO. inhibition, % at 8.3 µM. 2% of 680 active. AID 720621;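 active = inhibition above the mean of test compounds lying between the control limits plus 3 SD of those, cut at about 14% in these data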;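 note: 0% = median of compound wells and 100% = wells with Aha-Tn7 blocking peptide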
Tn6 DDE conf: confirmation of inhibitors of Tn6 binding to human fibrin DD(E); shares compounds with DDE Tn6 FP inh; FP displacement of TRITC-Tn6 peptide from DD(E); 0% = per-plate median of test wells; inhibition, % at 8.3 µM; 10% of 680 active; AID 720631;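 active = inhibition above the mean of compounds lying within the control limits plus 3 SD, cut at about 16% in these data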;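 note: 100% = high control wells holding a competing inhibitor peptide at 10 µM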
mABHD4 conf: ABHD4 (mouse) inhibition, FP confirmation; shares compounds with mABHD4 FP; purified mABHD4, FP-Rh probe fluorescence polarization; inhibition, % at 8.92 µM; 55% of 1,800 active;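 active = mean inhibition across replicates above the hit cutoff set in the primary screen, cut at about 30% in these data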;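 note: 0% = wild-type ABHD4 with DMSO and 100% = catalytically dead S159A mutant with DMSO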
SIAE confirm: human SIAE inhibition, confirmation | shares compounds with SIAE inh | SIAE FP-Rh activity-based probe, fluorescence polarization | inhibition, % at 9.66 µM | 13% of 2,300 active | AID 1117263;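 active = mean inhibition of the replicates above the hit cutoff set in the primary screen, cut at about 17% in these data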;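 note: 0% = SIAE with DMSO and probe and 100% = probe without SIAE; inhibitors lower polarization as more probe stays unbound to SIAE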
Active calls of the source: *; / = not tested or not shown. An excerpt weighted towards active compounds, which were near 1.8% of everything screened. Cut-off read from the data, not from the text of the source, unless noted: active = inhibition above about 19%; inactive = the rest.

SMILES	TCR-CD3 inh	SIAE inh	HTRA1 inhibitor	mABHD4 FP	DDE Tn6 FP inh	Tn7 DDE FP	BSA TAMRA ctr	TCR-CD3 conf	SIAE confirm	others
Cc1ccc(C(=O)N(C)[C@H]2C[C@H]3c4[nH]c5c(-c6cccc(C)c6)cccc5c4CCN3C[C@H]2[C@H](C)O)cc1	/	2	/	6	-5	1	/	/	/
COc1cccc(NC(=O)c2ccccc2N2C(=O)C3C4C=CC(C4)C3C2=O)c1 (configuration not stated)	-1	10	-6	3	16*	2	/	/	/	Tn6 DDE ctr=-2;Tn6 DDE conf=-4
CCOc1ccc(NC(=O)NNC(=O)c2ccc3ccccc3c2O)cc1	32*	21*	18	28	2	5	-8	23*	2
Cc1ccc(-c2nc3c(c(=O)[nH]c(=O)n3Cc3ccccc3)n2Cc2ccccc2)o1	7	-6	-42	-6	-4	-4	/	/	/
O=C1C=CC(=O)c2c(O)c(N3CCN(CCOCCO)CC3)c(Br)c(O)c21	75*	24*	31	46*	31*	2	1	48*	15	mABHD4 conf=72*
Cc1ccccc1C(=O)Nc1ccccc1	3	2	0	-1	-1	-9	/	/	/
COc1ccc(NC(=O)c2cc3ccccc3cc2OC)cc1	3	-9	-18	3	-7	6	/	/	/
CCCCNC(=O)C1CCN(S(=O)(=O)c2ccc3c(c2)CC(C)N3C(=O)C2CC2)CC1 (configuration not stated)	3	-2	3	1	103*	-5	/	/	/	Tn6 DDE ctr=1;Tn6 DDE conf=2
O=C(Nc1cccnc1)c1ccc([N+](=O)[O-])cc1Cl	0	-1	-3	0	9	16*	/	/	/	Tn7 DDE conf=0;Tn7 DDE ctr=-6
C#CCNC(=O)C[C@H]1C[C@@]2(C(=O)OC)C(=C[C@H](C3CCCC3)O[C@@H]2C)N(CCc2ccc(OC)c(OC)c2)C1=O	/	-3	/	4	-2	-6	/	/	/
Clc1ccccc1N=Nc1ccccn1	28*	20*	27	41*	14	10	8	13	4	mABHD4 conf=5
Cc1ccc(C(=O)C[n+]2cccc3ccccc32)cc1	6	-1	-8	7	-1	4	/	/	/
Oc1c(N=Nc2nn[nH]n2)ccc2ccccc12	37*	25*	/	26	1	-3	146*	104*	44*
O=C(Cc1csc(N2CCOCC2)n1)N/N=C/c1ccc(O)c(O)c1O	41*	31*	17	22	-9	-2	-15	17	18*
COC(=O)[C@]12C[C@H](CC(=O)NCc3cccs3)C(=O)N(Cc3ccco3)C1=C[C@H](C(C)C)O[C@@H]2C1CC1	/	1	/	-4	-3	5	/	/	/
O=C(NNc1ncc(C(F)(F)F)cc1Cl)c1ccc(Cl)c(Cl)c1	1	0	-4	-5	0	-2	/	/	/
O=C(N/N=C\c1cn(-c2ccccc2)nc1-c1ccccc1)c1ccc(Br)o1	1	-75	11	-22	-7	0	/	/	/
COc1cc(-n2c(C)nc3cc(C(=O)N4CCCCC4)ccc32)cc(OC)c1OC	/	-16	/	-13	3	1	/	/	/
CC(NC(=O)Nc1ccc(O)cc1)(C(F)(F)F)C(F)(F)F	54*	26*	32	66*	29*	-1	4	0	-3	Tn6 DDE ctr=-6;Tn6 DDE conf=-7;mABHD4 conf=2
CCOC(=O)C1=Nc2cccc3c(O)ccc1c23	85*	30*	/	29	8	46*	141*	110*	18*	Tn7 DDE conf=21*;Tn7 DDE ctr=11
CN(C)/C=C1\C=C2C(=O)c3ccccc3N2C1=O	39*	21*	30	8	0	30*	113*	74*	38*	Tn7 DDE conf=53*;Tn7 DDE ctr=24*
c1coc(-c2nc(-c3ccco3)c(-c3ccco3)nc2-c2ccco2)c1	26*	29*	74*	54*	-8	-1	-7	8	9	mABHD4 conf=43*
CC1=NNC(=O)C1C(c1ccc(Cl)cc1)C(C#N)C#N (configuration not stated)	-12	0	/	-8	4	-3	/	/	/
Cc1cc(O)ccc1N/C=C1\CCCC1=O	34*	46*	31	69*	30*	-1	3	3	1	Tn6 DDE ctr=3;Tn6 DDE conf=-2;mABHD4 conf=17
O=C(CCCSc1ccccc1)Nc1nc(-c2ccco2)c(-c2ccco2)s1	23*	28*	-19	-1	4	-4	-11	-3	-10
SMILES	TCR-CD3 inh	SIAE inh	HTRA1 inhibitor	mABHD4 FP	DDE Tn6 FP inh	Tn7 DDE FP	BSA TAMRA ctr	TCR-CD3 conf	SIAE confirm	others
O=C1COc2ccc(C(=O)COC(=O)c3ccco3)cc2N1	1	-3	2	3	-11	2	/	/	/
COC(=O)C[C@H]1CC[C@@H]2[C@H](COc3ccc(NC(=O)C(C)C)cc3C(=O)N2C)O1	/	-4	/	0	-7	-2	/	/	/
CCN1C(=O)/C(=C2\SC(=S)N(NC(=O)c3ccccc3O)C2=O)c2ccccc21	31*	19*	28	31*	-3	-1	-9	15	26*	mABHD4 conf=73*
CCOC(=O)[C@@]12CCCC3=C1N(CCC3)C(=O)[C@H]2CC(=O)NCCC(C)C	/	-2	/	2	-1	3	/	/	/
Cc1ccc(C(=O)Nc2nc(-c3ccco3)c(-c3ccco3)s2)o1	31*	41*	5	36*	-16	1	-1	0	-19	mABHD4 conf=-13
COc1ccccc1N1CCN(N=Cc2ccccc2Br)CC1	/	2	/	0	-11	3	/	/	/
S=C(Nc1ccc(Br)cc1)OCCN1CCCC12CCC(c1ccccc1)CC2 (configuration not stated)	/	-1	/	3	1	0	/	/	/

Assay outcomes as filed in PubChem.
